PubChem BioAssay
The source made the active and inactive calls.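 The calls were made as follows, unless noted: active = viability loss from added drug above about 55%, and viability with drug at most 40%, in both replicates (limit read from the data, passing the limit was not always enough); inconclusive = both conditions met in only one replicate; inactive = neither replicate meets both conditions.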

Experiments:
[1] = reducers of endogenous Her2 protein level, primary screen, SKBR3 breast tumor cells, AlphaScreen, ATP viability (AID 461;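 active = Her2 level under about 52% in both replicate screens, with viability over 70% of control, limit read from the data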;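 as to Her2 level: lower value means less Her2 protein in the cells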;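 as to viability: percent of carrier control wells set as 100% viability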); conditions: 18-24 h, measured here: SKBR3 viability, ATP luminescence, at 10 µM
[2] = target: Receptor tyrosine-protein kinase erbB-2 (Homo sapiens) (UniProt P04626); assay: as above; conditions: 18-24 h, at 10 µM, stronger effect = lower value
[3] = SK-BR-3 cell growth inhibitors, pilot screen, 24 h, human (AID 572;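 active = viability at or below 10% of carrier control in both of two separate runs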;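 also: compound exposure lasted between 18 and 24 h rather than exactly 24 h; 100% = carrier-treated control wells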); conditions: SK-BR-3 viability, CellTiter-Glo luminescence, at 10 µM, stronger effect = lower value
[4] = HUVEC growth inhibition – cell-based, human, primary screen (AID 575;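 active = viability at or below 30% in both replicate assays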;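 also: 100% = median of untreated cell wells with 0.1% DMSO on each plate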); conditions: HUVEC proliferation, CellTiter-Glo luminescence, 72 h; at 10 µM; stronger effect = lower value
Procedure, shortened: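 System: primary human umbilical vein endothelial cells; Quantity: 1250 endothelial cells in each well; Buffer or medium: supplemented EBM, 2% fetal bovine serum; Doses: one dose, 10 µM final, 0.1% DMSO; Incubation: 72 h compound incubation; Technique: ATP-based CellTiter-Glo luminescent read; Evaluation: percent of median DMSO-control luminescence; Controls: vehicle and MePR control wells.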

[5] = growth inhibitors of H69AR lung tumor, primary screen, human, duplicate replicates (AID 580;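 active = viability at or under a set limit in both replicates, limit being median viability minus 3 SD, cut at about 48% in these data, passing the limit was not always enough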;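 also: 100% = mean luminescence of untreated wells and 0% = no signal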); conditions: H69AR lung tumor cells viability, ATP luminescence, 72 h; at 10 µM; stronger effect = lower value
[6] = reversal of MRP1-mediated doxorubicin resistance, pilot screen, H69AR cells, doxorubicin co-treatment (AID 601); conditions: CellTiter-Glo, 72 h, at 10 µM; for differential viability (reversal): stronger effect = higher value
[7] = 384-well plate pilot, post-Golgi transport modulator project, inhibition of yeast transport mutant growth (AID 636; in the data active = inhibition above about 31%); conditions: absorbance 615 nm, about 18 h, stronger effect = higher value
[8] = growth suppression of yeast trafficking mutant, preliminary HTS, modulators of trafficking downstream of Golgi apparatus project, 1536-format plate, OD 615 nm (AID 637; in the data active = inhibition above about 30%); conditions: yeast transport mutant growth, absorbance 615 nm, 18 h; stronger effect = higher value
[9] = H69AR cells + 2 uM doxorubicin, measured here: viability with 2 uM doxorubicin, stronger effect = lower value
[10] = H69AR cells, compound alone cytotoxicity

Receptor tyrosine-protein kinase erbB-2 (Homo sapiens), sequence (P04626 whole entry, looked up): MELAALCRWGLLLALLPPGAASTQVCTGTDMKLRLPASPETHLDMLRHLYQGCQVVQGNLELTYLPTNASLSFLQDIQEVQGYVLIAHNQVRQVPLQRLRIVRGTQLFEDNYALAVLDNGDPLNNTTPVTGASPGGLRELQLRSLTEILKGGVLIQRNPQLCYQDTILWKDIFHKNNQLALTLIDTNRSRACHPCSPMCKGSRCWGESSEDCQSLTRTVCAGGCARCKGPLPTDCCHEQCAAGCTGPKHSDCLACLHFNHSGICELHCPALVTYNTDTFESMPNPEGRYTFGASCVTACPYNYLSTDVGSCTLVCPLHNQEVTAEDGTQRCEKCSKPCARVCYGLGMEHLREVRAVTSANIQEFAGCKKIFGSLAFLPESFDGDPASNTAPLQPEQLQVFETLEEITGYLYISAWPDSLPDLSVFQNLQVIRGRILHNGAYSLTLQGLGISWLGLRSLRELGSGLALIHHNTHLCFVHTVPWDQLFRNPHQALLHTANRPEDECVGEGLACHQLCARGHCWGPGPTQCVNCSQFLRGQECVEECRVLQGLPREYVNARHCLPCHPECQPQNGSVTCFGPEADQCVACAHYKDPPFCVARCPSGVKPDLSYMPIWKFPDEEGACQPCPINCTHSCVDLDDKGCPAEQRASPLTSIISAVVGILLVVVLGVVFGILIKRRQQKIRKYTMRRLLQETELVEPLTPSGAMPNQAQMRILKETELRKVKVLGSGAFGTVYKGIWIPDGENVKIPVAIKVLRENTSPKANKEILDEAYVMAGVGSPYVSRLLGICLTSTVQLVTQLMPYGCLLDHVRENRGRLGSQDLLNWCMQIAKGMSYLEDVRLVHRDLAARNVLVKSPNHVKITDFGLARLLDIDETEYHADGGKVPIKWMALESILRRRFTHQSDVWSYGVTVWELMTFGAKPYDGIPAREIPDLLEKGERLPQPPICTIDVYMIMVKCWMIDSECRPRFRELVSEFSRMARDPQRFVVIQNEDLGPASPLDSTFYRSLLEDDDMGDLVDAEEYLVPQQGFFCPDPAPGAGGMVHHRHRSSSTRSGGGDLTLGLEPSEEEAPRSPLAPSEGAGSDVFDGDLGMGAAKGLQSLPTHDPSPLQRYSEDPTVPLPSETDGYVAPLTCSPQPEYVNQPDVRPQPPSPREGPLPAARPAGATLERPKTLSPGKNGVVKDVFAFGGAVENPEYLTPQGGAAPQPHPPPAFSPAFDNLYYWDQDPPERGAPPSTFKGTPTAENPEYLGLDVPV

In the case of CCCn1c2c(c(O)c(C(=O)NC)c1=O)CCCC2, the viability [1] is reported as 124%, the Her2 level [2] is reported as 95% (inactive) and the viability [3] is reported as 124% (inactive). The viability [4] was 92.7% (inactive), the viability [5] was 86% (inactive) and the differential viability (reversal) ([6]; H69AR cells + 2 uM doxorubicin) was -7.29% (inactive). For the same compound, the viability [6, 9] was 93.3%, the viability [6, 10] was 86% and the inhibition [7] was -4.34% (inactive). For the same compound, the inhibition [8] was 2.42% (inactive).

In the case of CCn1nnc(NC(=O)c2cc3ccccc3o2)n1, the viability [1] is reported as 103%, the Her2 level [2] is reported as 103% (inactive) and the viability [3] is reported as 103% (inactive). For the same compound, the viability [4] was 97.2% (inactive), the viability [5] was 101% (inactive) and the differential viability (reversal) ([6]; H69AR cells + 2 uM doxorubicin) was 11.5% (inactive). For the same compound, the viability [6, 9] was 90%, the viability [6, 10] was 101% and the inhibition [7] was -4.19% (inactive). For the same compound, the inhibition [8] was -9% (inactive).

In the case of CCN(CC)C(=O)CSc1nc2ccccc2c(=O)n1CCC(=O)NCc1ccc(F)cc1, the viability [1] is reported as 93%, the Her2 level [2] is reported as 105% (inactive) and the viability [3] is reported as 93% (inactive). For the same compound, the viability [4] was 98.3% (inactive), the viability [5] was 92.7% (inactive) and the differential viability (reversal) ([6]; H69AR cells + 2 uM doxorubicin) was 3.08% (inactive). For the same compound, the viability [6, 9] was 89.6%, the viability [6, 10] was 92.7% and the inhibition [7] was 4.34% (inactive). The inhibition [8] was 20.2% (inactive).

With CC1C=CC(C)C(C(=O)O)C1C(=O)O (stereo not given) the viability [1] was 103%, the Her2 level [2] was 93% (inactive) and the viability [3] was 103% (inactive). For the same compound, the viability [4] was 97.6% (inactive), the viability [5] was 93% (inactive) and the differential viability (reversal) ([6]; H69AR cells + 2 uM doxorubicin) was -5.29% (inactive). The viability [6, 9] was 98.3%, the viability [6, 10] was 93% and the inhibition [7] was -0.65% (inactive). For the same compound, the inhibition [8] was -5.67% (inactive).

For CCOC(=O)c1cnn(-c2cc(C)c3cc(C)cc(C)c3n2)c1N, the viability [1] was 88.5%, the Her2 level [2] was 104% (inactive) and the viability [3] was 88.5% (inactive). For the same compound, the viability [4] was 95.5% (inactive), the viability [5] was 82.5% (inactive) and the differential viability (reversal) ([6]; H69AR cells + 2 uM doxorubicin) was -2.12% (inactive). The viability [6, 9] was 84.6%, the viability [6, 10] was 82.5% and the inhibition [7] was 1.82% (inactive). The inhibition [8] was -8.89% (inactive).

In the case of CCn1c(=O)c(=O)[nH]c2cc(C(=O)N3CCN(c4ccccc4F)CC3)ccc21, the viability [1] is reported as 110%, the Her2 level [2] is reported as 91.5% (inactive) and the viability [3] is reported as 110% (inactive). For the same compound, the viability [4] was 97.1% (inactive), the viability [5] was 98.9% (inactive) and the differential viability (reversal) ([6]; H69AR cells + 2 uM doxorubicin) was 5.58% (inactive). The viability [6, 9] was 93.3%, the viability [6, 10] was 98.9% and the inhibition [7] was 0.14% (inactive). For the same compound, the inhibition [8] was -0.16% (inactive).

With O=C(Nc1ncc(Br)s1)C1CCCN1S(=O)(=O)c1cccc2cccnc12 (stereo not given) the viability [1] was 93%, the Her2 level [2] was 81.5% (inactive) and the viability [3] was 93% (inactive). For the same compound, the viability [4] was 87.4% (inactive), the viability [5] was 29.8% (active) and the differential viability (reversal) ([6]; H69AR cells + 2 uM doxorubicin) was -10.8% (inactive). The viability [6, 9] was 40.6%, the viability [6, 10] was 29.8% and the inhibition [7] was -0.38% (inactive). For the same compound, the inhibition [8] was -1.5% (inactive).

In the case of CCc1ccccc1NC(=O)CCc1nc(-c2ccc(C)cc2)no1, the viability [1] is reported as 95%, the Her2 level [2] is reported as 71.5% (inactive) and the viability [3] is reported as 95% (inactive). For the same compound, the viability [4] was 83% (inactive), the viability [5] was 99.3% (inactive) and the differential viability (reversal) ([6]; H69AR cells + 2 uM doxorubicin) was 3.1% (inactive). For the same compound, the viability [6, 9] was 96.2%, the viability [6, 10] was 99.3% and the inhibition [7] was -4.61% (inactive). The inhibition [8] was -3.67% (inactive).

For CCCOc1ccc(N2C(=O)C3ON(c4ccccc4)C(c4ccc(O)c(OC)c4)C3C2=O)cc1 (stereo not given), the viability [1] was 106%, the Her2 level [2] was 100% (inactive) and the viability [3] was 106% (inactive). For the same compound, the viability [4] was 71.6% (inactive), the viability [5] was 93.8% (inactive) and the differential viability (reversal) ([6]; H69AR cells + 2 uM doxorubicin) was 10.6% (inactive). The viability [6, 9] was 83.3%, the viability [6, 10] was 93.8% and the inhibition [7] was -3.03% (inactive). The inhibition [8] was 3.55% (inactive).

In the case of CCOC(=O)C(NC(C)=O)(Nc1ccc(S(=O)(=O)Nc2nccs2)cc1)C(F)(F)F (stereo not given), the viability [1] is reported as 120%, the Her2 level [2] is reported as 106% (inactive) and the viability [3] is reported as 120% (inactive). The viability [4] was 102% (inactive), the viability [5] was 109% (inactive) and the differential viability (reversal) ([6]; H69AR cells + 2 uM doxorubicin) was 3.07% (inactive). For the same compound, the viability [6, 9] was 106%, the viability [6, 10] was 109% and the inhibition [7] was 0.39% (inactive). For the same compound, the inhibition [8] was 8.57% (inactive).

For CN(C)/C=C(\C#N)c1nc2ccccc2[nH]1, the viability [1] was 85%, the Her2 level [2] was 90% (inactive) and the viability [3] was 85% (inactive). For the same compound, the viability [4] was 97.6% (inactive), the viability [5] was 98% (inactive) and the differential viability (reversal) ([6]; H69AR cells + 2 uM doxorubicin) was 20.9% (inactive). For the same compound, the viability [6, 9] was 77%, the viability [6, 10] was 98% and the inhibition [7] was 2.37% (inactive). The inhibition [8] was -8.36% (inactive).

For O=C(NCC(=O)N(c1cnc2ccccc2c1)C(C(=O)NC1CCCC1)c1ccncc1)c1ccco1 (stereo not given), the viability [1] was 86%, the Her2 level [2] was 94% (inactive) and the viability [3] was 86% (inactive). For the same compound, the viability [4] was 94.5% (inactive), the viability [5] was 90.1% (inactive) and the differential viability (reversal) ([6]; H69AR cells + 2 uM doxorubicin) was -3.65% (inactive). For the same compound, the viability [6, 9] was 93.7%, the viability [6, 10] was 90.1% and the inhibition [7] was 3.64% (inactive). The inhibition [8] was 13.4% (inactive).

In the case of NC(=O)C(Cc1ccccc1)NS(=O)(=O)c1ccc(N2CCCC2=O)cc1 (stereo not given), the viability [1] is reported as 90.5%, the Her2 level [2] is reported as 92% (inactive) and the viability [3] is reported as 90.5% (inactive). The viability [4] was 108% (inactive), the viability [5] was 101% (inactive) and the differential viability (reversal) ([6]; H69AR cells + 2 uM doxorubicin) was 10.9% (inactive). The viability [6, 9] was 90%, the viability [6, 10] was 101% and the inhibition [7] was -3.87% (inactive). The inhibition [8] was 1.48% (inactive).

With CCN(Cc1nc2cc(OC)c(OC)cc2c(=O)[nH]1)C(=O)c1ccc(S(=O)(=O)N(C)C)cc1 the viability [1] was 113%, the Her2 level [2] was 106% (inactive) and the viability [3] was 113% (inactive). The viability [4] was 88.2% (inactive), the viability [5] was 109% (inactive) and the differential viability (reversal) ([6]; H69AR cells + 2 uM doxorubicin) was 10.3% (inactive). For the same compound, the viability [6, 9] was 98.5%, the viability [6, 10] was 109% and the inhibition [7] was -3.07% (inactive). For the same compound, the inhibition [8] was 3.44% (inactive).

With CC(=O)OCC(=O)c1ccc2ccn(C(C)=O)c2c1 the viability [1] was 106%, the Her2 level [2] was 89% (inactive) and the viability [3] was 106% (inactive). For the same compound, the viability [4] was 94.9% (inactive), the viability [5] was 90.5% (inactive) and the differential viability (reversal) ([6]; H69AR cells + 2 uM doxorubicin) was -1.94% (inactive). For the same compound, the viability [6, 9] was 92.5%, the viability [6, 10] was 90.5% and the inhibition [7] was -5.33% (inactive). The inhibition [8] was 3.11% (inactive).

With CCOC(=O)C(C)Sc1nc2c(cnn2-c2ccc(C)cc2)c(=O)[nH]1 (stereo not given) the viability [1] was 83%, the Her2 level [2] was 85.5% (inactive) and the viability [3] was 83% (inactive). The viability [4] was 51.8% (inactive), the viability [5] was 14.4% (active) and the differential viability (reversal) ([6]; H69AR cells + 2 uM doxorubicin) was -58.2% (inactive). The viability [6, 9] was 72.6%, the viability [6, 10] was 14.4% and the inhibition [7] was -2.53% (inactive). The inhibition [8] was -11.2% (inactive).
